Measured values reported in ChEMBL document CHEMBL3272041, “Quantitative correlations between albumin binding constants and chromatographic Rm values of phenothiazine derivatives” (J Med Chem, 1977).

Key:
[1] = Dissociation constant, pKa of the compound by UV-visible spectrophotometer analysis; type: physicochemical
[2] = Oleyl alcohol-water partition coefficient, Rm of the compound measured at 0% methanol by reverse-phase thin layer chromatography; type: physicochemical
Outline: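 Reversed-phase TLC on Kieselguhr G impregnated with oleyl alcohol. Mobile phases were methanol–water with ammonia and KCl, pH* 10.5, ionic strength 0.1 M, methanol 30–55% (w/w). Each compound had 10–12 Rm determinations at each methanol concentration.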

[3] = Octanol-water partition coefficient, log P of the compound; type: physicochemical
Albumin [4] = molecular target: T1, Albumin (Bos taurus, UniProt P02769); assay: Binding affinity to bovine serum albumin by circular dichroic probe technique; type: ADME; details: cattle, isolated protein
T1 sequence (P02769 whole entry): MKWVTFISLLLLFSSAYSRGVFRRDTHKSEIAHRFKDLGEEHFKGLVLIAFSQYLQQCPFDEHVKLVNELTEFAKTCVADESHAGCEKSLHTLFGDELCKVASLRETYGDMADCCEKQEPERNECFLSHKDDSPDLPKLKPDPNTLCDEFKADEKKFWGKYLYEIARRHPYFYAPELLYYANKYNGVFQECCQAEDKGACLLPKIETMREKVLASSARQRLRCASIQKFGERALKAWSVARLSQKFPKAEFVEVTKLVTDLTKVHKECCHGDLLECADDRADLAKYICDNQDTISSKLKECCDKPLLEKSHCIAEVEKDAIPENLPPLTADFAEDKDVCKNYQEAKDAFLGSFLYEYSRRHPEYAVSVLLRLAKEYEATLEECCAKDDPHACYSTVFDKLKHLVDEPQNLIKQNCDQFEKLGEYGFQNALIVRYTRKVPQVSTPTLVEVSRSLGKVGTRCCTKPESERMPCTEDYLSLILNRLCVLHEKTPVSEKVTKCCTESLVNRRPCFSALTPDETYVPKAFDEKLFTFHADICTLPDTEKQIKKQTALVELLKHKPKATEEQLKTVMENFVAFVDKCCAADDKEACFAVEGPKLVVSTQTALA

Albumin [5] = molecular target: T1, Albumin; assay: Binding affinity to bovine serum albumin; type: ADME; details: cattle, isolated protein
Albumin [6] = molecular target: T1, Albumin; assay: Binding affinity to bovine serum albumin assessed as intrinsic binding constant; type: ADME; details: cattle, isolated protein
Albumin [7] = molecular target: T1, Albumin; assay: Binding affinity to bovine serum albumin high affinity site by circular dichroic probe technique; type: ADME; details: cattle, isolated protein
Outline: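 Displacement of sulfaethidole from its primary BSA site, followed by circular dichroism. Solutions were in 0.054 M sodium phosphate, pH 7.44 (25 °C), isotonic with NaCl. Reagent concentrations were 1.45 × 10−5 and 2.11 × 10−5 M. Spectra were scanned from 420 to 265 nm in 10-mm cells, with ellipticity read at 280–286 nm, corrected for drug effect on BSA. Apparent K came from the Klotz equation (n = 1) and was extrapolated to zero drug concentration.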

Row | SMILES | pKa [1] | Rm [2] | logP [3] | logKa (Albumin [4]) | log K (Albumin [5]) | log K (Albumin [6]) | Activity (Albumin [7]) [×10⁵ L/mol]
1 | COc1ccc2c(c1)N(CCCN(C)C)c1ccccc1S2 [METHOXYPROMAZINE] | 9.41 | 3.19 | 4.63 | 4.66 | 4.11 | – | –
2 | OCCN1CCN(CCCN2c3ccccc3Sc3ccc(Cl)cc32)CC1 [PERPHENAZINE] | 7.9 | 2.74 | 3.92 | 4.2 | – | – | –
3 | OCCN1CCN(CCCN2c3ccccc3Sc3ccc(C(F)(F)F)cc32)CC1 [FLUPHENAZINE] | – | 3.03 | 4.47 | – | – | – | –
4 | CCCC(=O)c1ccc2c(c1)N(CCCN1CCN(C)CC1)c1ccccc1S2 [BUTAPERAZINE] | 8.1 | 3.37 | – | 4.78 | – | – | –
5 | CSc1ccc2c(c1)N(CCC1CCCCN1C)c1ccccc1S2 (stereo not given) [THIORIDAZINE] | – | 4.51 | – | 5.15 | – | – | –
6 | CN(C)CCCN1c2ccccc2Sc2ccc(C(F)(F)F)cc21 [TRIFLUPROMAZINE] | – | 4.24 | – | 5.17 | 4.58 | 3.99 | –
7 | CN(C)CCCN1c2ccccc2Sc2ccc(C#N)cc21 | 9.29 | 2.94 | – | 4.46 | – | – | –
8 | CCc1nnc(NS(=O)(=O)c2ccc(N)cc2)s1 [SULFAETHIDOLE] | – | – | – | – | – | – | 2.1
9 | CN1CCN(CCCN2c3ccccc3Sc3ccc(C(F)(F)F)cc32)CC1 [TRIFLUOPERAZINE] | – | 3.55 | – | 4.67 | – | – | –
10 | N#Cc1ccc2c(c1)N(CCCN1CCC(O)CC1)c1ccccc1S2 [PERICIAZINE] | 8.5 | 2.17 | – | 4.12 | – | – | –
11 | CN1CCN(CCCN2c3ccccc3Sc3ccc(Cl)cc32)CC1 [PROCHLORPERAZINE] | – | 3.38 | – | 4.59 | – | 3.7 | –
12 | CN1CCN(CCCN2c3ccccc3Sc3ccccc32)CC1 [PERAZINE] | 8.1 | 2.67 | 3.8 | 4.36 | 4.32 | 3.33 | –
13 | CC(CN1CCN(CCOCCO)CC1)CN1c2ccccc2Sc2ccccc21 (stereo not given) [DIXYRAZINE] | 8 | 2.49 | – | 4.21 | – | – | –
14 | CN1CCCCC1CCN1c2ccccc2Sc2ccc([S+](C)[O-])cc21 (stereo not given) [MESORIDAZINE] | – | 2.32 | – | – | – | – | –
15 | CN(C)CCCN1c2ccccc2Sc2ccccc21 [PROMAZINE] | 9.42 | 3.43 | 4.68 | 4.54 | 3.95 | 3.45 | –
16 | CN(C)CCCN1c2ccccc2Sc2ccc(Cl)cc21 [CHLORPROMAZINE] | – | 4.12 | – | 4.98 | – | – | –
